Experimental findings from ChEMBL document CHEMBL1821604, “Anticancer activity and cDNA microarray studies of a (RS)-1,2,3,5-tetrahydro-4,1-benzoxazepine-3-yl]-6-chloro-9H-purine, and an acyclic (RS)-O,N-acetalic 6-chloro-7H-purine” (Eur J Med Chem, 2011) are described below.

Common to all, as to type: functional
The test system of test [1] is HT-29. Put plainly: Upregulation of COL1A1 gene expression in human HT-29 cells at IC50 after 48 hrs by cDNA microarray technique relative to control.
Test [2] concerns MCF7. Put plainly: Down regulation of C20orf54 gene expression in human MCF7 cells at IC50 after 48 hrs by cDNA microarray technique relative to control. An outline of the steps: (§1)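 8 × 10⁶ cells exposed 48 h to compound at its IC50 concentration; total RNA isolated with trizol/chloroform and RNeasy columns including on-column DNase step; RNA quantified by OD 260/280; DMSO-treated cultures as control.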

Test [3] has as its system MCF7. The test is described as follows: Down regulation of DKFZp667G2110 gene expression in human MCF7 cells at IC50 after 48 hrs by cDNA microarray technique relative to control. The gist of the method:
as §1

The subject of test [4] is HT-29. Put plainly: Upregulation of C20orf40 gene expression in human HT-29 cells at IC50 after 48 hrs by cDNA microarray technique relative to control.
Test [5] has as its system MCF7. Put plainly: Down regulation of PGLYRP4 gene expression in human MCF7 cells at IC50 after 48 hrs by cDNA microarray technique relative to control.
The test system of test [6] is HT-29. The test is described as follows: Upregulation of TREM4 gene expression in human HT-29 cells at IC50 after 48 hrs by cDNA microarray technique relative to control.
The subject of test [7] is HT-29. Put plainly: Upregulation of PDGFA gene expression in human HT-29 cells at IC50 after 48 hrs by cDNA microarray technique relative to control.
Test [8] has as its system HT-29. Put plainly: Down regulation of COL11A1 gene expression in human HT-29 cells at IC50 after 48 hrs by cDNA microarray technique relative to control. An outline of the steps:
as §1

The subject of test [9] is HT-29. The test is described as follows: Down regulation of P53AIP1 gene expression in human HT-29 cells at IC50 after 48 hrs by cDNA microarray technique relative to control.
For test [10], the system named is HT-29. Put plainly: Down regulation of RAB3D gene expression in human HT-29 cells at IC50 after 48 hrs by cDNA microarray technique relative to control.
In test [11] the test system is HT-29. Put plainly: Down regulation of SCD4 gene expression in human HT-29 cells at IC50 after 48 hrs by cDNA microarray technique relative to control.
Test [12] concerns HT-29. The test is described as follows: Down regulation of ADAMTS3 gene expression in human HT-29 cells at IC50 after 48 hrs by cDNA microarray technique relative to control. An outline of the steps:
as §1

In test [13] the test system is HT-29. The test is described as follows: Down regulation of MOG gene expression in human HT-29 cells at IC50 after 48 hrs by cDNA microarray technique relative to control.
Test [14] concerns HT-29. The test is described as follows: Down regulation of TCP10 gene expression in human HT-29 cells at IC50 after 48 hrs by cDNA microarray technique relative to control.
The test system of test [15] is MCF7. The test is described as follows: Upregulation of WBSCR27 gene expression in human MCF7 cells at IC50 after 48 hrs by cDNA microarray technique relative to control.
In test [16] the test system is MCF7. Put plainly: Upregulation of SMARCA1 gene expression in human MCF7 cells at IC50 after 48 hrs by cDNA microarray technique relative to control.
The test system of test [17] is MCF7. Put plainly: Upregulation of PPIL4 gene expression in human MCF7 cells at IC50 after 48 hrs by cDNA microarray technique relative to control.
For test [18], the system named is HT-29. Put plainly: Down regulation of POU6F1 gene expression in human HT-29 cells at IC50 after 48 hrs by cDNA microarray technique relative to control.
The test system of test [19] is MCF7. The test is described as follows: Upregulation of FLJ10945 gene expression in human MCF7 cells at IC50 after 48 hrs by cDNA microarray technique relative to control.
In test [20] the test system is MCF7. Put plainly: Down regulation of THSD2 gene expression in human MCF7 cells at IC50 after 48 hrs by cDNA microarray technique relative to control.
Test [21] has as its system HT-29. Put plainly: Down regulation of HNRPAB gene expression in human HT-29 cells at IC50 after 48 hrs by cDNA microarray technique relative to control. An outline of the steps:
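Cells (8 × 10⁶) were cultured in DMEM with 10% heat-inactivated FBS at 37 °C under 5% CO₂. They were exposed for 48 h to compound at its IC₅₀, with DMSO-treated parallel cultures as controls (final DMSO ≤0.1% v/v). Total RNA was isolated by trizol/chloroform phase separation, RNeasy column cleanup and on-column DNase, then quantified by OD260/OD280. Expression was profiled by cDNA microarray relative to control.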

For test [22], the system named is HT-29. Put plainly: Down regulation of SNRP70 gene expression in human HT-29 cells at IC50 after 48 hrs by cDNA microarray technique relative to control.
Test [23] relates to HT-29. The test is described as follows: Down regulation of ANP32D gene expression in human HT-29 cells at IC50 after 48 hrs by cDNA microarray technique relative to control. An outline of the steps:
as §1

Test [24] has as its system HT-29. The test is described as follows: Down regulation of ANP32C gene expression in human HT-29 cells at IC50 after 48 hrs by cDNA microarray technique relative to control. The gist of the method:
as §1

Test [25] relates to HT-29. Put plainly: Down regulation of D4S234E gene expression in human HT-29 cells at IC50 after 48 hrs by cDNA microarray technique relative to control. An outline of the steps: as §1
Test [26] relates to HT-29. Put plainly: Down regulation of ACCN5 gene expression in human HT-29 cells at IC50 after 48 hrs by cDNA microarray technique relative to control. The gist of the method: as §1
The test system of test [27] is HT-29. Put plainly: Down regulation of OR4K15 gene expression in human HT-29 cells at IC50 after 48 hrs by cDNA microarray technique relative to control.
In test [28] the test system is HT-29. Put plainly: Down regulation of PRKAG1 gene expression in human HT-29 cells at IC50 after 48 hrs by cDNA microarray technique relative to control.
Test [29] concerns MCF7. Put plainly: Upregulation of UNQ739 gene expression in human MCF7 cells at IC50 after 48 hrs by cDNA microarray technique relative to control.
Test [30] relates to MCF7. Put plainly: Upregulation of MRPL49 gene expression in human MCF7 cells at IC50 after 48 hrs by cDNA microarray technique relative to control.
The test system of test [31] is MCF7. Put plainly: Upregulation of CALM1 gene expression in human MCF7 cells at IC50 after 48 hrs by cDNA microarray technique relative to control.
The test system of test [32] is MCF7. The test is described as follows: Upregulation of MAGEA2B gene expression in human MCF7 cells at IC50 after 48 hrs by cDNA microarray technique relative to control.
Test [33] relates to MCF7. The test is described as follows: Upregulation of CD1B gene expression in human MCF7 cells at IC50 after 48 hrs by cDNA microarray technique relative to control.
For test [34], the system named is MCF7. Put plainly: Down regulation of C9orf125 gene expression in human MCF7 cells at IC50 after 48 hrs by cDNA microarray technique relative to control. The gist of the method:
as §1

In test [35] the test system is HT-29. The test is described as follows: Upregulation of TUBB4 gene expression in human HT-29 cells at IC50 after 48 hrs by cDNA microarray technique relative to control.
For test [36], the system named is HT-29. The test is described as follows: Upregulation of C1orf24 gene expression in human HT-29 cells at IC50 after 48 hrs by cDNA microarray technique relative to control.
The test system of test [37] is HT-29. The test is described as follows: Down regulation of DKFZp451J0118 gene expression in human HT-29 cells at IC50 after 48 hrs by cDNA microarray technique relative to control. An outline of the steps: as §1
The subject of test [38] is HT-29. Put plainly: Down regulation of PP1201 gene expression in human HT-29 cells at IC50 after 48 hrs by cDNA microarray technique relative to control.

Consider `COC(CN(c1ccccc1CO)S(=O)(=O)c1ccccc1[N+](=O)[O-])n1cnc2ncnc(Cl)c21` (racemic), for which the “fold change (FC)” value in the test on HT-29 [1] is listed as 4.97; with MCF7 [2], -2.14; in the test on MCF7 [3] it was -2.15; with HT-29 [4], 2.56; in the test on MCF7 [5] it was -2.45; in the test on HT-29 [6] it was 2.27. Also, the “fold change (FC)” value in the test with HT-29 [7] was 2.15; in the test with HT-29 [8], -2.03; with HT-29 [9], -2.06; in the test on HT-29 [10], -2.24; in the test on HT-29 [11], -2.25; in the test with HT-29 [12] it was -2.43. Also, the “fold change (FC)” value is -2.65 in the test on HT-29 [13]; -2.75 in the test with HT-29 [14]; 3.59 in the test on MCF7 [15]; 2.91 with MCF7 [16]; 2.4 in the test with MCF7 [17]; -3.13 in the test with HT-29 [18]. Besides, the figures for the “fold change (FC)” value in the test with MCF7 [19] and in the test with MCF7 [20] were 2.07 and -2.28, respectively.

Take `O=C(OCC1c2ccccc2-c2ccccc21)N1CC(n2cnc3c(Cl)ncnc32)OCc2ccccc21` (racemic): the “fold change (FC)” value is listed as -2.45 in the test with HT-29 [21]; -2.78 in the test on HT-29 [22]; -2.8 with HT-29 [23]; -2.81 in the test on HT-29 [24]; -2.91 in the test with HT-29 [25]; -2.98 in the test on HT-29 [26]. Moreover, the “fold change (FC)” value with HT-29 [27] was -3.6; with HT-29 [28], -3.98; in the test on MCF7 [29], 4.07; in the test on MCF7 [30] it was 3.12; with MCF7 [31], 2.99; in the test with MCF7 [32], 2.53. Besides, the “fold change (FC)” value with MCF7 [33] was 2.31; in the test on MCF7 [34] it was -3.38; in the test on HT-29 [35], 3.23; with HT-29 [36], 2.44; with HT-29 [37] it was -2.03; in the test with HT-29 [38], -2.04.
